Experimental data taken from ChEMBL document CHEMBL1135827, “Enhancement of nucleoside cytotoxicity through nucleotide prodrugs” (J Med Chem, 2002).

T1: DNA polymerase alpha catalytic subunit (Homo sapiens, UniProt P09884)
T1 sequence (P09884 whole entry): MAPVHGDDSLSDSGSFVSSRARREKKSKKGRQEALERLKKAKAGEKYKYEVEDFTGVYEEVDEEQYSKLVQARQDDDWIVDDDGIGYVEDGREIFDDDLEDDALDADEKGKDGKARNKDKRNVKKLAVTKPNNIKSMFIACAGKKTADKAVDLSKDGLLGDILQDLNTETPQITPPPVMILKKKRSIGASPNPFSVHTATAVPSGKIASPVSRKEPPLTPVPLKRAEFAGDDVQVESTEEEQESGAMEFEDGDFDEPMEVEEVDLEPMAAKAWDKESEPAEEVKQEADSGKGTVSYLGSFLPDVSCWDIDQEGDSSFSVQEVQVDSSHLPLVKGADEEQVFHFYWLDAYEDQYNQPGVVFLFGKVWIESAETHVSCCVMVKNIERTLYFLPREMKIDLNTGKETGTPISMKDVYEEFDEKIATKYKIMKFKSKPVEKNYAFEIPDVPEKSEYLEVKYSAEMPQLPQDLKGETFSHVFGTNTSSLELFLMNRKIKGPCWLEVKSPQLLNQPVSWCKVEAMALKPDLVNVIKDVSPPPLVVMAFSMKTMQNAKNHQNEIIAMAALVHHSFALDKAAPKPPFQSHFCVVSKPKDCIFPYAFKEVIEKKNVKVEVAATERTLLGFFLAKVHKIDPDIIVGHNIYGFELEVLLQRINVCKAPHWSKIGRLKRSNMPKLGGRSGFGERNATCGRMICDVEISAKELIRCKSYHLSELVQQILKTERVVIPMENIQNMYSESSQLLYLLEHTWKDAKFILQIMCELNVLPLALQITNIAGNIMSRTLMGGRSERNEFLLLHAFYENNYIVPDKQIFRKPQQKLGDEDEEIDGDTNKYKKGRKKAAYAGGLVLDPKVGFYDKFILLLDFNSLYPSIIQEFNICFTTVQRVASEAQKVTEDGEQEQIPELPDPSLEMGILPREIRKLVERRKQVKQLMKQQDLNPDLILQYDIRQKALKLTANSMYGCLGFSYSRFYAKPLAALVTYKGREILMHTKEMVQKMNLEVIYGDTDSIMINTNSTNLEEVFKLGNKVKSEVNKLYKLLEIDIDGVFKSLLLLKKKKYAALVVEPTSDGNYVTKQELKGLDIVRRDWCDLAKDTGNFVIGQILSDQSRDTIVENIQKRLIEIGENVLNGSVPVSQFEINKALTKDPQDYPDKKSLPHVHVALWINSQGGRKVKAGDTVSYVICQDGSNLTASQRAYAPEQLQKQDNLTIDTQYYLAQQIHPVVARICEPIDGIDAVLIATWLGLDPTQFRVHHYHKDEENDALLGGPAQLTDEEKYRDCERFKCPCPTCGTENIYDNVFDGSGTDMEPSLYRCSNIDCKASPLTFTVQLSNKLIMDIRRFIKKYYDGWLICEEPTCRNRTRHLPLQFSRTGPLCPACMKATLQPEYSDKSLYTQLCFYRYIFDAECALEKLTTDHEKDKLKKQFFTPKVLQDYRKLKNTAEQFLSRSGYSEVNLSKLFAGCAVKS

B1: DNA polymerase alpha catalytic subunit (Homo sapiens), P09884 (protein)
chain: T1 sequence (P09884 whole entry)

Assays:
[1] = test system: CCRF-CEM; test: Percent control of DNA synthesis in CEM cells; format: functional, Homo sapiens
How it was run: (§1)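 CEM cells (RPMI 1640, 10% FBS) incubated with 29 μM or 35 μM compound (± 10 μM dCF). [3H]thymidine, [3H]uridine or [3H]leucine added 30 min after drug; samples at 1, 2 and 4 h after label. Acid-precipitable radioactivity measured; RNA taken as total acid-precipitable minus alkali-stable/acid-precipitable (DNA) fraction. Expressed as percent of control; repeated twice.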

[2] = test system: CCRF-CEM; test: Percent control of protein synthesis in CEM cells; format: functional, Homo sapiens; how it was run: as §1
[3] = test system: CCRF-CEM; test: Percent control of RNA synthesis in CEM cells; format: functional, Homo sapiens; how it was run: as §1
[4] = biological target: T1, DNA polymerase alpha catalytic subunit; test: Ability to inhibit the incorporation of dATP into DNA by DNA polymerase alpha
How it was run: (§2)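 DNA polymerase α purified 52-fold from CEM cells (specific activity 120 nmol/mg/hr). 50 μL reactions: 50 mM Tris pH 8.0, 1 mg/mL BSA, 10 mM MgCl2, 1 mM DTT, 100 μg/mL activated DNA, 100 μM each dTTP and dCTP, 10 μM [3H]dGTP, dATP 0–100 μM. 1 h at 37 °C; TCA/ethanol-washed glass-fiber filters counted. Ki from slopes of Lineweaver–Burk lines vs inhibitor, three inhibitor concentrations.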

[5] = substrate: Nc1ncnc2c1ncn2[C@H]1C[C@H](O)[C@@H](COP(=O)(O)OP(=O)(O)OP(=O)(O)O)O1; test: Km value with DNA polymerase alpha; format: functional; how it was run: as §2

Ki [4] | Molecule | Control [1] | Control [2] | Control [3] | Km [5]
– | CC(C)(C)C(=O)OCOP(=O)(OCOC(=O)C(C)(C)C)OC[C@H]1O[C@@H](n2c(Br)nc3c(N)ncnc32)C[C@@H]1O | 53% | 94% | 14% | –
– | CC(C)(C)C(=O)OCOP(=O)(OCOC(=O)C(C)(C)C)OC[C@H]1O[C@@H](n2nnc3c(N)ncnc32)C[C@H]1O.OC[C@H]1O[C@@H](n2cnc3c2NC=NC[C@H]3O)C[C@@H]1O | 11% | 98% | 3% | –
156 µM | CC(C)(C)C(=O)OCOP(=O)(OCOC(=O)C(C)(C)C)OC[C@H]1O[C@@H](n2nnc3c(N)ncnc32)C[C@H]1O | 11% | 95% | 3% | –
– | B1 | – | – | – | 4 µM
